Series [1] addresses Casein kinase II subunit alpha (Homo sapiens) (UniProt P68400). The experiment in a line: Inhibition of wild-type human full length CSNK2A1 (M1 to Q391 residues) expressed in HEK293 cells assessed as residual activity at 1000 nM after 30 mins by Kinomescan method relative to control. In kind it is cell-based. The essentials: (§1)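 Single-point screen at a fixed 1 µM, run within a 456-kinase DiscoveRx KINOMEscan panel. Each kinase's read-out is Percent Control, i.e. signal relative to a control without compound. Hits were scored by a Percent Control < 35 cut-off, and an S(35) selectivity score was calculated across the non-mutant kinases.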

For series [2], the target named is PDGFRA (platelet-derived growth factor receptor alpha) (Homo sapiens, UniProt P16234). The experiment in a line: Inhibition of wild-type human partial length PDGFRA (V575 to D1002 residues) expressed in HEK293 cells assessed as residual activity at 1000 nM after 30 mins by Kinomescan method relative to control. Format: cell-based. The following applies: read-out: Activity.

Series [3] concerns the target Mitogen-activated protein kinase kinase kinase 9 (Homo sapiens) (UniProt P80192). Nature of the series: Inhibition of wild-type human partial length MLK1 (V88 to W426 residues) expressed in Escherichia coli BL21 assessed as residual activity at 1000 nM after 30 mins by Kinomescan method relative to control.
For series [4], the target named is Serine/threonine-protein kinase D2 (Homo sapiens) (UniProt Q9BZL6). Nature of the series: Inhibition of wild-type human partial length PRKD2 (A519 to E838 residues) expressed in Escherichia coli BL21 assessed as residual activity at 1000 nM after 30 mins by Kinomescan method relative to control.
The target of series [5] is Mitogen-activated protein kinase kinase kinase 10 (Homo sapiens) (UniProt Q02779). The experiment in a line: Inhibition of wild-type human partial length MLK2 (V52 to W380 residues) expressed in Escherichia coli BL21 assessed as residual activity at 1000 nM after 30 mins by Kinomescan method relative to control.
The target in series [6] is Myosin light chain kinase family member 4 (Homo sapiens) (UniProt Q86YV6). Nature of the series: Inhibition of wild-type human partial length MYLK4 (V79 to S380 residues) expressed in Escherichia coli BL21 assessed as residual activity at 1000 nM after 30 mins by Kinomescan method relative to control.
Myosin light chain kinase family member 4 (Homo sapiens), sequence (Q86YV6 whole entry, the tested form may be a part, canonical isoform): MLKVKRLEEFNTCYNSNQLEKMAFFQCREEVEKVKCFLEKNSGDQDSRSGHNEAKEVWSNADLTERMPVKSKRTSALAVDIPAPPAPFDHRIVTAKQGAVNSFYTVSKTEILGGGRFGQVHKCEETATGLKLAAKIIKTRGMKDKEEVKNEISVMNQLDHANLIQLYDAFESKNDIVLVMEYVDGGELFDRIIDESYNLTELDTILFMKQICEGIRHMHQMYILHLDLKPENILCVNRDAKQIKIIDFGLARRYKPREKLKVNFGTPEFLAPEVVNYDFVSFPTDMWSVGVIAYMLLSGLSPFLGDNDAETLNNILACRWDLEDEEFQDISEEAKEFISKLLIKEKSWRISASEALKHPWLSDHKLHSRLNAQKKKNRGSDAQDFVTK
For series [7], the target named is Phosphatidylinositol 4,5-bisphosphate 3-kinase catalytic subunit gamma isoform (Homo sapiens) (UniProt P48736). The experiment in a line: Inhibition of wild-type human partial length PIK3CG (S144 to A1102 residues) expressed in HEK293 cells assessed as residual activity at 1000 nM after 30 mins by Kinomescan method relative to control. In kind it is cell-based.

In series [8] the test system is Mast/stem cell growth factor receptor Kit (Homo sapiens), P10721 [V559D]. The experiment in a line: Inhibition of human partial length KIT V559D mutant (Y545 to D952 residues) expressed in Escherichia coli BL21 assessed as residual activity at 1000 nM after 30 mins by Kinomescan method relative to control. The method, boiled down:
(§2)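 KINOMEscan binding panel of 456 kinases, with the test compound at a single concentration of 1 µM. Read-out is Percent Control.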

Series [9] concerns Receptor-type tyrosine-protein kinase FLT3 (Homo sapiens), P36888 [D835V]. The experiment in a line: Inhibition of human partial length FLT3 D835V mutant (V592 to Y969 residues) expressed in Escherichia coli BL21 assessed as residual activity at 1000 nM after 30 mins by Kinomescan method relative to control. The method, boiled down: as §2
In series [10] the target is Serine/threonine-protein kinase MARK2 (Homo sapiens) (UniProt Q7KZI7). The experiment in a line: Inhibition of wild-type human partial length MARK2 (M1 to R450 residues) expressed in Escherichia coli BL21 assessed as residual activity at 1000 nM after 30 mins by Kinomescan method relative to control.
The target of series [11] is Cyclin-dependent kinase 16 (Homo sapiens) (UniProt Q00536). The experiment in a line: Inhibition of wild-type human partial length PCTK1 (G160 to A474 residues) expressed in HEK293 cells assessed as residual activity at 1000 nM after 30 mins by Kinomescan method relative to control. In kind it is cell-based.
Cyclin-dependent kinase 16 (Homo sapiens), sequence (Q00536 whole entry, the tested form may be a part): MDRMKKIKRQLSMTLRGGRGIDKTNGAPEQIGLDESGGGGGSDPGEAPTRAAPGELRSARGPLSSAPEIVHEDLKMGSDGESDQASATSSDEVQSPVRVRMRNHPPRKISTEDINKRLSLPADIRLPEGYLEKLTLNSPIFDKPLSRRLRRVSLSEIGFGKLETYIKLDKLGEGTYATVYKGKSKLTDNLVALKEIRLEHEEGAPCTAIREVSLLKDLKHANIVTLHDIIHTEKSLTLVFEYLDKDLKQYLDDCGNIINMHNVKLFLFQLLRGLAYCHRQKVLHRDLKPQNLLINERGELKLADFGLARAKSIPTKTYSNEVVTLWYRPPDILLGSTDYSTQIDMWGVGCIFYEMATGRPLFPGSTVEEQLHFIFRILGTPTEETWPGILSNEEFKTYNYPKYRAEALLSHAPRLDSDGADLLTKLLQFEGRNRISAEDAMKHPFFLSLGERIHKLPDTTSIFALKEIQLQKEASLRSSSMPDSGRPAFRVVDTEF
Series [12] has as its target Homeodomain-interacting protein kinase 2 (Homo sapiens) (UniProt Q9H2X6). Nature of the series: Inhibition of wild-type human partial length HIPK2 (M153 to S564 residues) expressed in HEK293 cells assessed as residual activity at 1000 nM after 30 mins by Kinomescan method relative to control. Format: cell-based.
Series [13] addresses Serine/threonine-protein kinase 32C (Homo sapiens) (UniProt Q86UX6). The experiment in a line: Inhibition of wild-type human partial length YANK3 (M68 to G486 residues) expressed in Escherichia coli BL21 assessed as residual activity at 1000 nM after 30 mins by Kinomescan method relative to control.
Series [14] deals with Serine/threonine-protein kinase NLK (Homo sapiens) (UniProt Q9UBE8). Nature of the series: Inhibition of wild-type human full length NLK (M13 to E527 residues) expressed in Escherichia coli BL21 assessed as residual activity at 1000 nM after 30 mins by Kinomescan method relative to control. The essentials:
(§3)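 Single-concentration screen at 1 µM across a 456-kinase KINOMEscan panel. The read-out is Percent Control for each kinase.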

In series [15] the test system is Epidermal growth factor receptor (Homo sapiens), P00533 [L858R]. Nature of the series: Inhibition of human partial length EGFR L858R mutant (R669 to V1011 residues) expressed in Escherichia coli BL21 assessed as residual activity at 1000 nM after 30 mins by Kinomescan method relative to control. The method, boiled down: as §2
Series [16] has as its target Mitogen-activated protein kinase kinase kinase 1 (Homo sapiens) (UniProt Q13233). Nature of the series: Inhibition of wild-type human partial length MAP3K1 (L1202 to W1512 residues) expressed in HEK293 cells assessed as residual activity at 1000 nM after 30 mins by Kinomescan method relative to control. In kind it is cell-based.
Series [17] deals with Ribosomal protein S6 kinase alpha-3 (Homo sapiens) (UniProt P51812). Nature of the series: Inhibition of wild-type human partial length N-terminal RSK3 kinase domain 1 (M1 to Q385 residues) expressed in Escherichia coli BL21 assessed as residual activity at 1000 nM after 30 mins by Kinomescan method relative to control.
Series [18] concerns the target Dual specificity mitogen-activated protein kinase kinase 2 (Homo sapiens) (UniProt P36507). The experiment in a line: Inhibition of wild-type human full length MEK2 (M1 to V400 residues) expressed in HEK293 cells assessed as residual activity at 1000 nM after 30 mins by Kinomescan method relative to control. In kind it is cell-based. The method, boiled down:
as §3

Series [19] has as its target Muscle, skeletal receptor tyrosine-protein kinase (Homo sapiens) (UniProt O15146). The experiment in a line: Inhibition of wild-type human partial length MUSK (M553 to V869 residues) expressed in Escherichia coli BL21 assessed as residual activity at 1000 nM after 30 mins by Kinomescan method relative to control.
The target in series [20] is Serine/threonine-protein kinase 24 (Homo sapiens) (UniProt Q9Y6E0). Nature of the series: Inhibition of wild-type human partial length MST3 (A30 to S311 residues) expressed in Escherichia coli BL21 assessed as residual activity at 1000 nM after 30 mins by Kinomescan method relative to control.
Series [21] deals with Activin receptor type-1B (Homo sapiens) (UniProt P36896). The experiment in a line: Inhibition of wild-type human ACVR1B (S187 to I505 residues) expressed in Escherichia coli BL21 assessed as residual activity at 1000 nM after 30 mins by Kinomescan method relative to control. The method, boiled down:
as §1

Serine/threonine-protein kinase NLK (Homo sapiens), sequence (Q9UBE8 whole entry, the tested form may be a part): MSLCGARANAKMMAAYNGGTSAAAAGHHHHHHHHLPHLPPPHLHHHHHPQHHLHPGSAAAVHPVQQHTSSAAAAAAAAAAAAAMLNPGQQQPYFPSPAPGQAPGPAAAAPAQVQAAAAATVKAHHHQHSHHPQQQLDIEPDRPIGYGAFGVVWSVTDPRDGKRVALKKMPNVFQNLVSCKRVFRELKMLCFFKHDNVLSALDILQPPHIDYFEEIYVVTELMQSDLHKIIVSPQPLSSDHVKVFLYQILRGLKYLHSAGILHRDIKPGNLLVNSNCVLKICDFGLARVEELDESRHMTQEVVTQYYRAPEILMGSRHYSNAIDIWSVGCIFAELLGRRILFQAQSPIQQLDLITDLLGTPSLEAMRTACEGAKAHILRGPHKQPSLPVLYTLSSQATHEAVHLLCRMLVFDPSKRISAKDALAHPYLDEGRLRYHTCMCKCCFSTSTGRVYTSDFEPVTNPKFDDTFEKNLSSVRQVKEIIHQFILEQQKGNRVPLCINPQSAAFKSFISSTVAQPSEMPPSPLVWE
Mast/stem cell growth factor receptor Kit (Homo sapiens), P10721 [V559D], sequence (P10721 whole entry V559D, the tested form may be a part): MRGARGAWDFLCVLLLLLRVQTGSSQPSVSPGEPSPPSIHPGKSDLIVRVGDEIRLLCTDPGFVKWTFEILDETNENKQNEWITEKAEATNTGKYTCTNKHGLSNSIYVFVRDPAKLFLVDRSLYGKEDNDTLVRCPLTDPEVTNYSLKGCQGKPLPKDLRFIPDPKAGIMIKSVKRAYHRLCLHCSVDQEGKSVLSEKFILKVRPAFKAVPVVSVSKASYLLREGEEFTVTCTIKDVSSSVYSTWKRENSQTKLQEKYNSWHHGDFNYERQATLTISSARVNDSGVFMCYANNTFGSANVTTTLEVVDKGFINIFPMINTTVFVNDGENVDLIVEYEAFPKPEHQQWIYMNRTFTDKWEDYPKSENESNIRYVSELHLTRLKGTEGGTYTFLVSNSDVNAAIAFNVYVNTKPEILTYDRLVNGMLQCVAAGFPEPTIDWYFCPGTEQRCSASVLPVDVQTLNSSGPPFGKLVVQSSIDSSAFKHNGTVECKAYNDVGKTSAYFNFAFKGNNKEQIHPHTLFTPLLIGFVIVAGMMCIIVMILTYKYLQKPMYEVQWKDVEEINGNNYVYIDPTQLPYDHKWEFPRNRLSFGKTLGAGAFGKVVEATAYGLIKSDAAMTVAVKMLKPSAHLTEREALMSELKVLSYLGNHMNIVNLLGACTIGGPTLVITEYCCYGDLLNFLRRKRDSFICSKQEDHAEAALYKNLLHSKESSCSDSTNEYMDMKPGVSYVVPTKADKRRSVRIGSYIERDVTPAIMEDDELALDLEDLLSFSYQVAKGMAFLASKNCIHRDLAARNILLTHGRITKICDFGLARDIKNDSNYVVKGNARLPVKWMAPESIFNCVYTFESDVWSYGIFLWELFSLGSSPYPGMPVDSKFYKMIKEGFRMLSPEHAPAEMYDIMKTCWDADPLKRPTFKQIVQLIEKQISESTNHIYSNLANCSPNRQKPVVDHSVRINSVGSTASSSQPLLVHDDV
Homeodomain-interacting protein kinase 2 (Homo sapiens), sequence (Q9H2X6 whole entry, looked up, the tested form may be a part): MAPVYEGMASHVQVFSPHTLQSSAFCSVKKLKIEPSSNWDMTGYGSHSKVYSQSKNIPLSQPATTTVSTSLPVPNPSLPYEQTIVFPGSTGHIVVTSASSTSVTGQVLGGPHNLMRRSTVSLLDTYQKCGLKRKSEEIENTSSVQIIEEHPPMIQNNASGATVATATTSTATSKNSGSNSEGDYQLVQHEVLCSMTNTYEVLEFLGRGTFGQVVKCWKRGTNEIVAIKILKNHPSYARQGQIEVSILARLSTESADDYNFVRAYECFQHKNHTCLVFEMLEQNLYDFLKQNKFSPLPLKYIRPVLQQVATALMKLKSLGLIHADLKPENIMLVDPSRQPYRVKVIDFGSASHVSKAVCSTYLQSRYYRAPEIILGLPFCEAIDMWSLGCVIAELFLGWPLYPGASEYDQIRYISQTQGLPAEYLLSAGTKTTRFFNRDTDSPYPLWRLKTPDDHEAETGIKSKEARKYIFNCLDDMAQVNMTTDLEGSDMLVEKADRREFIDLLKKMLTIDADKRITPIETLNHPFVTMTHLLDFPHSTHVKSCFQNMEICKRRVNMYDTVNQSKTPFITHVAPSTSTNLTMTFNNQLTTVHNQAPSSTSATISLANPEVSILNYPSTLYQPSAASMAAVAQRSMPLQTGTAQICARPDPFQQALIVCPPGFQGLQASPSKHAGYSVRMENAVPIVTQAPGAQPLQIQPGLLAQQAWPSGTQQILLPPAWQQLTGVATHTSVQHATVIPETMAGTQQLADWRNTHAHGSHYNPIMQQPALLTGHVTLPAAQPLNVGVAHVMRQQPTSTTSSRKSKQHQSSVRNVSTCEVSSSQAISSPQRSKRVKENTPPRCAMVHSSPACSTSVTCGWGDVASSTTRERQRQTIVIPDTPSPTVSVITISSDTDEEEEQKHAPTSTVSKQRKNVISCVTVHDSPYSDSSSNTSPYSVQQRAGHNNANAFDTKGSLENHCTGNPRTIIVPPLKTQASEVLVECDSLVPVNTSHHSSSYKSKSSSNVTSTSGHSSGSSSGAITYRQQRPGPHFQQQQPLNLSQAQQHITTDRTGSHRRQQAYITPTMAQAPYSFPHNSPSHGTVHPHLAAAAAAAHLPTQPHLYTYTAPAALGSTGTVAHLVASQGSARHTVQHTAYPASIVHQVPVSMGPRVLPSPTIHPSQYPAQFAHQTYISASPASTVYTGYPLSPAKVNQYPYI
Activin receptor type-1B (Homo sapiens), sequence (P36896 whole entry, the tested form may be a part): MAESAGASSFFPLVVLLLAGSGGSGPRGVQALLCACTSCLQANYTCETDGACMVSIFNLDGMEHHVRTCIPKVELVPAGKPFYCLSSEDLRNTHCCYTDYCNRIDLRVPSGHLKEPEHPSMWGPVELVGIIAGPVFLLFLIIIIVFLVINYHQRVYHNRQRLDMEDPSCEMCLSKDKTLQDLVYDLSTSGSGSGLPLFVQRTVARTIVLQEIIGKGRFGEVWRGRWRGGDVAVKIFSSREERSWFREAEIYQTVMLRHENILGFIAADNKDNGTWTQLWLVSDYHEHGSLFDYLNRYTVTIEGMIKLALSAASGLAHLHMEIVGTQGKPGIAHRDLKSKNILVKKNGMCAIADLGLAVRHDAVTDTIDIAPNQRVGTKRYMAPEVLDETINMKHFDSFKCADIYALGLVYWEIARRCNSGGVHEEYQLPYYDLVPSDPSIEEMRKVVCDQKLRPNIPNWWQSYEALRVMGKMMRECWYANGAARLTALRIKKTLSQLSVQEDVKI
Muscle, skeletal receptor tyrosine-protein kinase (Homo sapiens), sequence (O15146 whole entry, the tested form may be a part): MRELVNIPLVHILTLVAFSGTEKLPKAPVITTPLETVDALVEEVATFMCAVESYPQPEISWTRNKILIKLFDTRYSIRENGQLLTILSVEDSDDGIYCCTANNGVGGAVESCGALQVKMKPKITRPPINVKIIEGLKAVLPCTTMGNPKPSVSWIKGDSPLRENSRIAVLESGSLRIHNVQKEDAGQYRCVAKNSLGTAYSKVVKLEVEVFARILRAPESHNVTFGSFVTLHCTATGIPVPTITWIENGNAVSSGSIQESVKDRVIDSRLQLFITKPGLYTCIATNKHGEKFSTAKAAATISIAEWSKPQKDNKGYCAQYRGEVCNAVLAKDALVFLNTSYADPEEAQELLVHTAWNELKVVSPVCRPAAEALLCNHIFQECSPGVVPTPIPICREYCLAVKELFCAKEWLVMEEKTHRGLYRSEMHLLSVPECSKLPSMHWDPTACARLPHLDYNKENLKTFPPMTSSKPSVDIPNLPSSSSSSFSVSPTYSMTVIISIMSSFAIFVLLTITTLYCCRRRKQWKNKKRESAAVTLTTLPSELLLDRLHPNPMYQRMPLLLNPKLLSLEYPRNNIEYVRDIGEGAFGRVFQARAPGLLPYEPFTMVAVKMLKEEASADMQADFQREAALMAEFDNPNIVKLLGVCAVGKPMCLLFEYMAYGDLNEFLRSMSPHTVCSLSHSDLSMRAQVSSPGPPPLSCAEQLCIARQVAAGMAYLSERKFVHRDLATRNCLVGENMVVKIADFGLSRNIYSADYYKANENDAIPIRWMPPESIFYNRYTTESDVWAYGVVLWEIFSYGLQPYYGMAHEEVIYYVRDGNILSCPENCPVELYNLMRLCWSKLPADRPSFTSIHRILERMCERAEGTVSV

Take `COc1cc(OC)c(Cl)c(N2Cc3cnc(Nc4ccc(F)cc4)nc3N(C3CCN(C(=O)/C=C/CN(C)C)CC3)C2=O)c1Cl`: the Activity is 100% in series [1]; 97% in series [3]; 98% in series [4]; 94% in series [5]; 85% in series [6]; 100% in series [7]. The Activity was found to be 11% in [8]; 80% in series [9]; 90% in series [10]; 100% in series [11]; 100% in series [12]; 90% in [13]. Moreover, the Activity in series [14] was determined as 98%; in [15], 90%; in series [16], 100%; in [17], 97%; in [18] it was 89%; in series [19], 94%. The Activity in series [20] amounted to 68%; in [21], 100%. In addition, in series [2], the activity at 0.5 h, 1 µM came to 62%.

These data come from ChEMBL document CHEMBL4043093, “2-Oxo-3, 4-dihydropyrimido[4, 5-d]pyrimidinyl derivatives as new irreversible pan fibroblast growth factor receptor (FGFR) inhibitors” (Eur J Med Chem, 2017).
